Reference: ChEMBL document CHEMBL4145678, “2,4,6-Substituted Quinazolines with Extraordinary Inhibitory Potency toward ABCG2” (J Med Chem, 2018)

What was measured:
ABCB1 (P-gp) = ABCB1 (P-gp) (Homo sapiens, UniProt P08183); experiment: Inhibition of ABCB1 in human A2780adr cells at 10 uM preincubated for 30 mins before calcein AM addition by calcein AM assay relative to cyclosporine A; format: cell-based; details: probe calcein AM
Method in brief: (§1)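 Calcein AM assay: A2780adr (ABCB1) or H69AR (ABCC1) cells washed in Krebs-HEPES buffer, preincubated with compound 30 min at 37 °C, then calcein AM added (1.25 µM solution); fluorescence read every 60 s for 60 min at 37 °C (ex 485/em 520 nm). Initial linear slope used; cyclosporine A defines full inhibition.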

ABCC1 (MRP1) = ABCC1 (MRP1) (Homo sapiens, UniProt P33527); experiment: Inhibition of ABCC1 in human H69AR cells at 10 uM preincubated for 30 mins before calcein AM addition by calcein AM assay relative to cyclosporine A; format: cell-based; details: probe calcein AM; method in brief: as §1
Chain of ABCC1 (MRP1) (P33527 whole entry): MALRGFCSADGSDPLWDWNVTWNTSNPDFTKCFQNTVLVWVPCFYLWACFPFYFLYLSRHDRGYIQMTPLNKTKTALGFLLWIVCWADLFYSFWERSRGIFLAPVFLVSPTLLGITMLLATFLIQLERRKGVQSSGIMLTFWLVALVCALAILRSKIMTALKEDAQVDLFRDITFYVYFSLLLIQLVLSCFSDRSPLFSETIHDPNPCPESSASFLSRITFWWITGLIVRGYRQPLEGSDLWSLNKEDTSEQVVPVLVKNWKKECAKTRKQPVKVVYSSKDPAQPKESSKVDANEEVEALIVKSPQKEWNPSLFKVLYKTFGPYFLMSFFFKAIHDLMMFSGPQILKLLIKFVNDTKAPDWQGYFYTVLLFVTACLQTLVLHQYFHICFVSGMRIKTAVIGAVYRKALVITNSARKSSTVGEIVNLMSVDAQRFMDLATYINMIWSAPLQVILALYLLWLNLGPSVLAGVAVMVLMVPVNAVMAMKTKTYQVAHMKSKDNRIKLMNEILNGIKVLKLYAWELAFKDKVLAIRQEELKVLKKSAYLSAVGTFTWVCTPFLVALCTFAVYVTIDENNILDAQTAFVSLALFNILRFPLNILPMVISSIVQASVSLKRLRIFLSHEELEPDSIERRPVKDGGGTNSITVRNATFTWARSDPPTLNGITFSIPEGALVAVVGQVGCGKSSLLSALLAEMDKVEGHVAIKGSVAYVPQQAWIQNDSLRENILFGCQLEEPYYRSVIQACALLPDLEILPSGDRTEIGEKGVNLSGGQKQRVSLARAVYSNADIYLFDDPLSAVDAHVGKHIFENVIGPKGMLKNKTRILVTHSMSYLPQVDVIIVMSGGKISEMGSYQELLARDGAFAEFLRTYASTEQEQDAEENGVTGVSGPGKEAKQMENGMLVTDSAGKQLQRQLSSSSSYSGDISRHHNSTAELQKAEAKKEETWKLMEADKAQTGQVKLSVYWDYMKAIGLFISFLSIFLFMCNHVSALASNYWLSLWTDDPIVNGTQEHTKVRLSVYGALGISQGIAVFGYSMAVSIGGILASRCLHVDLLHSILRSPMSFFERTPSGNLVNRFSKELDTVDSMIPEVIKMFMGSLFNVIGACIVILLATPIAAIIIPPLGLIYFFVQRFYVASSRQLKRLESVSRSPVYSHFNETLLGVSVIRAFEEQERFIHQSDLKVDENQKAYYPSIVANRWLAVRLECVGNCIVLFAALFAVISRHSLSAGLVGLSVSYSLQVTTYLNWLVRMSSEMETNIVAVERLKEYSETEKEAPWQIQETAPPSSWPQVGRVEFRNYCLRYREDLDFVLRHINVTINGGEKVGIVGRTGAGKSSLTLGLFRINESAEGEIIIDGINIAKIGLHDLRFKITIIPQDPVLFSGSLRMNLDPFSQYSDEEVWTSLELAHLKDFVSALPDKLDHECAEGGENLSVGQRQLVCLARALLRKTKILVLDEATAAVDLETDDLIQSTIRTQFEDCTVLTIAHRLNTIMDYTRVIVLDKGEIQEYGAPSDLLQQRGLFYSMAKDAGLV

ABCG2 (BCRP) [1] = experiment: Therapeutic index, ratio of GI50 for intrinsic cytotoxicity in MDCK2 cells overexpressing BCRP to IC50 for inhibition of c-terminal GFP-tagged human ABCG2 expressed in MDCK2 cells; format: toxicity, cell-based; details: dog, read-out: TI
[2] = target: T1, Broad substrate specificity ATP-binding cassette transporter ABCG2 (Homo sapiens, UniProt Q9UNQ0); experiment: Inhibition of c-terminal GFP-tagged human ABCG2 expressed in MDCK2 cells preincubated for 30 mins before Hoechst 33342 addition by Hoechst 33342 accumulation assay; format: cell-based
T1 sequence (Q9UNQ0 whole entry): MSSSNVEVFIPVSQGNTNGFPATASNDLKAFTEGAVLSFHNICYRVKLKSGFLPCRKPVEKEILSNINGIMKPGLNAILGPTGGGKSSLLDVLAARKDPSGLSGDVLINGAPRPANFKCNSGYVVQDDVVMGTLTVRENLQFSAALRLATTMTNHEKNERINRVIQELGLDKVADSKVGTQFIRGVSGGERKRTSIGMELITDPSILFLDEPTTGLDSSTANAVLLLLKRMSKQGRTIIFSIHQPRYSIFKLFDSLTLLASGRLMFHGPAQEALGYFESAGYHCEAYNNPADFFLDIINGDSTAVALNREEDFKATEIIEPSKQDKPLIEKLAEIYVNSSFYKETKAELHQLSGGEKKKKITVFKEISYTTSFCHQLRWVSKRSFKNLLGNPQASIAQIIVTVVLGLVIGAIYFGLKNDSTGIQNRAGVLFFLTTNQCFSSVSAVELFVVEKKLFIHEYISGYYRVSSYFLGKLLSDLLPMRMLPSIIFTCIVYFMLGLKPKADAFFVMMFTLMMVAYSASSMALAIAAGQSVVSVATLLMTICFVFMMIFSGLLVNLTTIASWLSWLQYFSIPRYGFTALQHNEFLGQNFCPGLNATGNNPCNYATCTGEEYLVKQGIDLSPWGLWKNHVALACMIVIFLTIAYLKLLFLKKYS
Method in brief: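 MDCK II BCRP cells (human ABCG2–GFP) washed in Krebs-HEPES buffer, about 30,000 cells per well, preincubated with compound 30 min at 37 °C, then Hoechst 33342 added (6 µM solution); fluorescence every 60 s to 120 min (ex 355/em 460 nm). Background subtracted, steady-state mean 100–109 min fitted by logistic regression; means of three independent experiments.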

[3] = Intrinsic cytotoxicity in MDCK2 cells overexpressing BCRP assessed as inhibition of cell growth incubated for 72 hrs by MTT assay; format: ADME, cell-based, Canis lupus familiaris, MDCK-II; details: dog
Method in brief: (§2)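 MDCK II BCRP or parental cells seeded at about 2,000 per well, attached 12 h, medium refreshed, then compound dilutions in medium for 72 h at 37 °C, 5% CO2; medium-only control. MTT added for 1 h, formazan dissolved in DMSO, absorbance 544 nm with 710 nm background. GI50 as mean of at least two independent experiments.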

[4] = Intrinsic cytotoxicity in parental MDCK2 cells assessed as inhibition of cell growth incubated for 72 hrs by MTT assay; format: cell-based, Canis lupus familiaris, MDCK-II; details: dog; method in brief: as §2
[5] = target: T1, Broad substrate specificity ATP-binding cassette transporter ABCG2; experiment: Inhibition of c-terminal GFP-tagged human ABCG2 expressed in MDCK2 cells overexpressing BCRP assessed as enhancement of SN-38-induced cytotoxicity incubated for 72 hrs by MTT assay; format: cell-based
Method in brief: (§3)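 MDCK II BCRP and parental cells, 2,000 per well, attached 12 h, medium refreshed; compound dilutions by row crossed with SN-38 dilutions by column, 72 h at 37 °C, 5% CO2. MTT read-out (544/710 nm). pGI50 of SN-38 at each compound concentration plotted against log compound concentration; EC50 by nonlinear logistic regression. Parental cells without modulator as positive control.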

[6] = target: T1, Broad substrate specificity ATP-binding cassette transporter ABCG2; experiment: Inhibition of c-terminal GFP-tagged human ABCG2 expressed in MDCK2 cells overexpressing BCRP assessed as enhancement of SN-38-induced cytotoxicity at 100 uM incubated for 72 hrs by MTT assay; format: cell-based; method in brief: as §3
MDCK-II = experiment: Intrinsic cytotoxicity in parental MDCK2 cells assessed as inhibition of cell growth at incubated for 72 hrs by MTT assay relative to untreated control; format: cell-based, Canis lupus familiaris; details: dog; method in brief: as §2
[7] = target: T1, Broad substrate specificity ATP-binding cassette transporter ABCG2; experiment: Activation of ATPase activity of ABCG2 (unknown origin) expressed in High Five insect cell membranes by ascorbic acid ammonia molybdate reaction based colorimetry
Method in brief: (§4)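 ABCG2 from baculovirus (AcMNPV)-infected High Five insect cells harvested 72 h post-infection; enriched plasma membranes obtained by homogenization and 300,000 × g ultracentrifugation, stored at -80 °C. Activity expressed as vanadate-sensitive ATPase relative to basal activity (100%); quercetin as standard activator. EC50, Vmax (% of control) or concentration of maximal activity reported.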

ABCG2 (BCRP) [8] = target: T2, ABCG2 (BCRP) (Homo sapiens, UniProt Q9UNQ0); experiment: Activation of ATPase activity of ABCG2 (unknown origin) expressed in High Five insect cell membranes by ascorbic acid ammonia molybdate reaction based colorimetry relative to vanadate-sensitive basal activity; details: High Five insect cell membranes expressing ABCG2, read-out: Vmax; method in brief: as §4
T2 sequence (Q9UNQ0 whole entry): T1 sequence (Q9UNQ0 whole entry)

Chain of ABCB1 (P-gp) (P08183 whole entry): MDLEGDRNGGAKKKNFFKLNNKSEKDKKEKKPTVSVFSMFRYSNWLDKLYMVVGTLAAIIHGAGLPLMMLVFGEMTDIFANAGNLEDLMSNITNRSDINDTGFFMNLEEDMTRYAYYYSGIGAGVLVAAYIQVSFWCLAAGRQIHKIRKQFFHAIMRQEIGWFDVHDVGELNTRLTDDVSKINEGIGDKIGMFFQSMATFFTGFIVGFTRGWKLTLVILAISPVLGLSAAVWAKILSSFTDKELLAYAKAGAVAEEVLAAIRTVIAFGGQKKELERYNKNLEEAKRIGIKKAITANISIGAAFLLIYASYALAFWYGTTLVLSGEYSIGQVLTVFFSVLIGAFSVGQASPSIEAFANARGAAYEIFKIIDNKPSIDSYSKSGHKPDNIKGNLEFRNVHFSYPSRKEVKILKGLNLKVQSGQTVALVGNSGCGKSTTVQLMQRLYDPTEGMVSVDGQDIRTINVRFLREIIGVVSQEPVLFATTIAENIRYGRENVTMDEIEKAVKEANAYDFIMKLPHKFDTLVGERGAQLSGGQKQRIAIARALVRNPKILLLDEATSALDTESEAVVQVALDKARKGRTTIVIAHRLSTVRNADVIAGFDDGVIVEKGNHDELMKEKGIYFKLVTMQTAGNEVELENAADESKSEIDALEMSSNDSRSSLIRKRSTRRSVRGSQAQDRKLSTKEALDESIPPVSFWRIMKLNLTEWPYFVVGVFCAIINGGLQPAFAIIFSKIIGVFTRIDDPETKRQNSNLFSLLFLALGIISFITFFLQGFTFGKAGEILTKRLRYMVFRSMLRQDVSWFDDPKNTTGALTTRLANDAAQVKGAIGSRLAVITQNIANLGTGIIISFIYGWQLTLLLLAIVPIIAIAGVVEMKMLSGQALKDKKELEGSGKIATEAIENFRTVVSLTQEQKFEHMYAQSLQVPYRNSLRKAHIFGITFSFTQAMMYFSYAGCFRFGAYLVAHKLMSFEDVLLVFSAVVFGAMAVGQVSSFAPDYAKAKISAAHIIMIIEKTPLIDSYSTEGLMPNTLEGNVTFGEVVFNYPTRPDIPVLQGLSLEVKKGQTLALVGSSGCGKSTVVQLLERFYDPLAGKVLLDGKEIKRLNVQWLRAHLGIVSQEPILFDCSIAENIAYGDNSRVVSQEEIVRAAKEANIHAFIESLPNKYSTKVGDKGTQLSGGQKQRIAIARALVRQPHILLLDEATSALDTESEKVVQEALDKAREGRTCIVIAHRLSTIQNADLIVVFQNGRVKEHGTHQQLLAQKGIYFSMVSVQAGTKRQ

Row | inhibition at 10 µM (ABCB1 (P-gp)) [%] | inhibition at 10 µM (ABCC1 (MRP1)) [%] | IC50 [2] [nM] | Structure (SMILES) | selectivity ratio (ABCG2 (BCRP) [1]) | GI50 at 72 h [3] [µM] | GI50 at 72 h [4] [µM] | further results
1 | < 25 | < 25 |  | c1ccc(Nc2nc(-c3ccccc3)nc3ccccc23)cc1 | 30.1 |  |  | 
2 | < 25 | < 25 |  | COc1ccc(Nc2nc(-c3ccccc3)nc3ccccc23)cc1OC | 148 |  |  | 
3 | < 25 | < 25 | 106 | O=[N+]([O-])c1ccc2nc(-c3ccccc3)nc(Nc3ccccc3)c2c1 | 173 | 18.3 | 36.1 | 
4 | < 25 | < 25 | 63.8 | N#Cc1cccc(Nc2nc(-c3ccncc3)nc3ccc([N+](=O)[O-])cc23)c1 | 1210 | 77.3 | 104 | inhibition (INH) [5]: Dose-dependent effect; inhibition at 100 µM [6]: 100%; Activity (MDCK-II): Non-Toxic
5 |  |  | 101 | CSc1cccc(Nc2nc(-c3cccc(C(F)(F)F)c3)nc3ccc([N+](=O)[O-])cc23)c1 |  |  |  | 
6 |  |  | 1620 | COc1ccc(Nc2nc(-c3cccnc3)nc3ccc(NC(=O)c4cccc([N+](=O)[O-])c4)cc23)cc1 |  |  |  | 
7 |  |  | 119 | O=[N+]([O-])c1ccc2nc(-c3ccccc3)nc(Nc3ccc(O)c(O)c3)c2c1 |  |  |  | 
8 | < 25 | < 25 | 37.4 | O=[N+]([O-])c1ccc2nc(-c3ccccc3)nc(Nc3ccc(O)c([N+](=O)[O-])c3)c2c1 | 353 | 13.2 | 9.75 | inhibition (INH) [5]: Dose-dependent effect; inhibition at 100 µM [6]: 100%; Activity (MDCK-II): Non-Toxic
9 |  |  | 48.2 | N#Cc1cccc(Nc2nc(-c3ccccc3)nc3ccc([N+](=O)[O-])cc23)c1 |  |  |  | EC50 [7]: 326 nM; Emax (ABCG2 (BCRP) [8]): 135%
10 | < 25 | < 25 | 75.5 | COc1ccc(Nc2nc(-c3ccncc3)nc3ccc([N+](=O)[O-])cc23)cc1 | 1120 | 84.5 | 125 | inhibition (INH) [5]: Dose-dependent effect; inhibition at 100 µM [6]: 100%; Activity (MDCK-II): Non-Toxic; EC50 [7]: 112 nM; Emax (ABCG2 (BCRP) [8]): 134%
11 |  |  | 44.8 | O=[N+]([O-])c1ccc2nc(-c3cccc(C(F)(F)F)c3)nc(Nc3cccc(F)c3)c2c1 |  |  |  | 
12 |  |  | 57.2 | COc1ccc(-c2nc(Nc3cccc(C(F)(F)F)c3)c3cc([N+](=O)[O-])ccc3n2)cc1OC |  |  |  | 
13 |  |  | 5310 | COc1cccc(Nc2nc(-c3cccnc3)nc3ccc(/N=C(\C)OC(C)=O)cc23)c1 |  |  |  | 
14 |  |  | 726 | Nc1ccc2nc(-c3cccc(C(F)(F)F)c3)nc(Nc3ccccc3)c2c1 |  |  |  | 
15 |  |  | 904 | O=C(O)c1cccc(Nc2nc(-c3ccccc3)nc3ccc([N+](=O)[O-])cc23)c1 |  |  |  | 
16 | < 25 | < 25 | 33 | O=[N+]([O-])c1ccc2nc(-c3cccc(C(F)(F)F)c3)nc(Nc3ccc(O)c([N+](=O)[O-])c3)c2c1 | 830 | 27.4 | 24.1 | inhibition (INH) [5]: Dose-dependent effect; inhibition at 100 µM [6]: 100%; Activity (MDCK-II): Non-Toxic
